Assay results reported in ChEMBL document CHEMBL4819017 (Eur J Med Chem, 2021).

What was measured:
[1] = AUC (infinity) in BALB/c mouse at 5 mg/kg, iv measured for 8 hrs; assay type: ADME, organism-based; parameters: route intravenous, dose 5 mg/kg, time 8 hrs; conditions: in vivo
Procedure, shortened: (§1)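 BALB/c mice dosed I.V. or P.O. at the stated dose; plasma levels followed for 8 h. Parameters from noncompartmental analysis: AUC (h.ng/ml), T1/2 (h), Cl (L/h/Kg), Vd (L/Kg), Cmax (ng/ml), Tmax (h).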

[2] = Metabolic stability in mouse liver microsomes assessed as parent compound remaining in presence of NADPH regenerating system at 0.5 uM measured after 15 mins by LC-MS/MS analysis; assay type: ADME, Microsome; conditions: read-out: Stabilty
Procedure, shortened: (§2)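 Human, mouse or rat liver microsomes at 0.5 mg/ml protein with compound at 0.5 µM and NADPH-regenerating system, 37 °C with shaking. Control wells contain 0.1 M potassium phosphate instead of the regenerating system. Reaction stopped with acetonitrile/0.1% formic acid, centrifuged, supernatant analyzed by LC-MS/MS. Result is percent parent compound remaining.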

[3] = Metabolic stability in rat liver microsomes assessed as parent compound remaining in presence of NADPH regenerating system at 0.5 uM measured after 15 mins by LC-MS/MS analysis; assay type: ADME, Microsome; conditions: read-out: Stabilty; procedure, shortened: as §2
[4] = molecular target: T1, Cytochrome P450 1A2 (Homo sapiens, UniProt P05177); assay: Inhibition of CYP1A2 (unknown origin) using Luciferin-ME as substrate at 10 uM preincubated with enzyme and substrate for 5 mins followed by addition of NADPH regeneration system and measured after 60 mins by luminescence method; assay type: ADME
T1 sequence (P05177 whole entry): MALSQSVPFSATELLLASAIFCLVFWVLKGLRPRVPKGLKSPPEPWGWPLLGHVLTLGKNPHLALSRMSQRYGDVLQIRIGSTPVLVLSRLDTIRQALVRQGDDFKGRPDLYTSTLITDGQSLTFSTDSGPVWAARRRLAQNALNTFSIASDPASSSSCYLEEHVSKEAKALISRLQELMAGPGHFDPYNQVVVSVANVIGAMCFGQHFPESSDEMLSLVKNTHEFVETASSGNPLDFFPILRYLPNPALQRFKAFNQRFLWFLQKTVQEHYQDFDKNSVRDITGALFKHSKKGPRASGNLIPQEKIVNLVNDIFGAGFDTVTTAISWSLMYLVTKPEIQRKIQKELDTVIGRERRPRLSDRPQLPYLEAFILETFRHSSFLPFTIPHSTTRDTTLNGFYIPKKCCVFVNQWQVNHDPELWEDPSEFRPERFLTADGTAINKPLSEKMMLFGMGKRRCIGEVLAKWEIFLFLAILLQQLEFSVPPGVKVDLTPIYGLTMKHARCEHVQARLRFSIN
Procedure, shortened: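 P450-Glo luminescence assays with these substrates: Luciferin-ME (CYP1A2), Luciferin-PPXE (CYP3A4), Luciferin-H (CYP2C9), LuciferinH-EG (CYP2C19), Luciferin-ME-EG (CYP2D6). Compounds run in 1/3 serial dilutions from 10 µM in 0.5% DMSO with enzyme and substrate. After 5 min preincubation, NADPH regeneration reagent added; 60 min at 37 °C, then detection reagent for 30 min. Background subtracted.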

[5] = Volume of distribution in BALB/c mouse at 5 mg/kg, iv measured for 8 hrs; assay type: ADME, organism-based; conditions: in vivo
Procedure, shortened: (§3)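 Dosing in BALB-C mice intravenously or orally, with plasma sampled over 8 h. Parameters (AUC, T1/2, Cl, Vd, Cmax, Tmax) come from a noncompartmental model. Units: AUC h.ng/ml, Vd L/Kg, Cmax ng/ml, Tmax h.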

[6] = Tmax in BALB/c mouse at 10 mg/kg, po measured for 8 hrs; assay type: ADME, organism-based; conditions: in vivo; procedure, shortened: as §3
[7] = Half life in BALB/c mouse at 10 mg/kg, po measured for 8 hrs; assay type: ADME, organism-based; conditions: in vivo; procedure, shortened: as §1
[8] = Oral bioavailability in BALB/c mouse at 10 mg/kg measured for 8 hrs; assay type: ADME, organism-based; conditions: in vivo; procedure, shortened: as §1
[9] = molecular target: PI3-kinase p110-alpha/p85-alpha (Homo sapiens, UniProt P42336); assay: Inhibition of human p110alpha/p85alpha using PIP2 as substrate in presence of ATP measured by HTRF assay; assay type: protein-complex assay
[10] = molecular target: PI3K p110 beta/p85 alpha (Homo sapiens, UniProt P42338); assay: Inhibition of human p110beta/p85alpha using PIP2 as substrate in presence of ATP measured by HTRF assay; assay type: protein-complex assay
[11] = molecular target: PI3-kinase p110-delta/p85-alpha (Homo sapiens, UniProt O00329); assay: Inhibition of human p110delta/p85alpha using PIP2 as substrate in presence of ATP measured by HTRF assay; assay type: protein-complex assay
[12] = organism: Homo sapiens; assay: Selectivity ratio of Ki for human p110gamma to Ki for human p110alpha/p85alpha using PIP2 as substrate in presence of ATP
Procedure, shortened: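 Ki from a PI3-kinase HTRF assay run per manufacturer. Enzyme levels: p110α/p85α and p110δ/p85α 100 pM, p110β/p85α 500 pM, p110γ 4 nM. ATP at 50× KM: 200 μM (α, δ), 250 μM (β), 100 μM (γ). PIP2 10 μM. Activity normalized to no-compound control. Ratio is the isoform Ki over the α Ki.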

[13] = molecular target: PI3-kinase p110-alpha/p85-alpha (Homo sapiens, UniProt P42336, H1047R); assay: Inhibition of p110alpha H1047R mutant/p85alpha (unknown origin) using PIP2:3PS lipid kinase as substrate in presence of ATP measured by ADP-Glo lipid kinase assay; assay type: protein-complex assay
Procedure, shortened: (§4)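 Lipid kinase assay with PIP2:3PS substrate held at 3.25 µM. Activity normalized to no-compound control for each enzyme and fitted to a variable-slope sigmoidal dose-response curve.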

[14] = Inhibition of p110alpha E545K mutant/p85alpha (unknown origin) using PIP2:3PS lipid kinase as substrate in presence of ATP measured by ADP-Glo lipid kinase assay; parameters: species or system Homo sapiens; procedure, shortened: as §4
[15] = Inhibition of PI3K/mTOR in human MCF7 cells assessed as reduction of AKT phosphorylation at Ser473 residue measured after 3 hrs by western blot assay; assay type: cell-based; conditions: MCF7, 3 h
Procedure, shortened: (§5)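 MCF7 cells treated for 3 h across a dose range, washed and lysed with phosphatase and protease inhibitors. Lysates run on 10% SDS-PAGE and blotted, antibodies incubated overnight at 4 °C.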

[16] = Inhibition of PI3K/mTOR in human MCF7 cells assessed as reduction of P70S6K phosphorylation at Thr389 residue measured after 3 hrs by western blot assay; assay type: cell-based; conditions: MCF7, 3 h; procedure, shortened: as §5
[17] = Inhibition of PI3K/mTOR in human MCF7 cells assessed as reduction of S6 phosphorylation at Ser235/236 residue measured after 3 hrs by western blot assay; assay type: cell-based; conditions: MCF7, 3 h; procedure, shortened: as §5
[18] = tested on: HCT-116; assay: Growth inhibition of human HCT-116 cells harboring mutated p110alpha measured after 72 hrs by Cell titre Glo-luminiscence cell viability assay; assay type: functional
Procedure, shortened: (§6)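 Cells harvested just before confluency and seeded at 4,000 cells/well, then left 24 h before dosing. Serial dilutions from 10 mM DMSO stocks, final DMSO ≤0.5%, each concentration in duplicate.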

[19] = tested on: SK-OV-3; assay: Growth inhibition of human SK-OV-3 cells harboring mutated p110alpha measured after 72 hrs by Cell titre Glo-luminiscence cell viability assay; assay type: functional; procedure, shortened: as §6

PI3K p110 beta/p85 alpha, sequence (P27986 whole entry): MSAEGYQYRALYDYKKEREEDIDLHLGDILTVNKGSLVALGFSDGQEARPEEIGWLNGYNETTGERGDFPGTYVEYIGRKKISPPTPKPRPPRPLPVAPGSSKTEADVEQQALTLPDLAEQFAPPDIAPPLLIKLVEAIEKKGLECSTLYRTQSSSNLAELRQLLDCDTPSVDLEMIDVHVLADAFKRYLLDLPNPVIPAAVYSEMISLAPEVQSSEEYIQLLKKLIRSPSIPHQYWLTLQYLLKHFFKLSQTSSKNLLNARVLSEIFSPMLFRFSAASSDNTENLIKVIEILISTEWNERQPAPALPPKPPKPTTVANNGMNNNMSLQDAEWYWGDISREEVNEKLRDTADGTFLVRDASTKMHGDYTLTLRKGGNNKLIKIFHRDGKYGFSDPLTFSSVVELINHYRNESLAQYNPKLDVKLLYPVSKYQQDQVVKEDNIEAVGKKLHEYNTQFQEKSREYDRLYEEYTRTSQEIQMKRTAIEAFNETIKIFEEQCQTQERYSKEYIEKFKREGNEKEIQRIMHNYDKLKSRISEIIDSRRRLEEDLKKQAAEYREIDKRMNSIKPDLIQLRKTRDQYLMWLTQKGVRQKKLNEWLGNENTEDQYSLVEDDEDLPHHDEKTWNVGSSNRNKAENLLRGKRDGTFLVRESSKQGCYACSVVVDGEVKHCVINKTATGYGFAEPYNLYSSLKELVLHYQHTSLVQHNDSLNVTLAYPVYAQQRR
PI3K p110 beta/p85 alpha, sequence (P42338 whole entry): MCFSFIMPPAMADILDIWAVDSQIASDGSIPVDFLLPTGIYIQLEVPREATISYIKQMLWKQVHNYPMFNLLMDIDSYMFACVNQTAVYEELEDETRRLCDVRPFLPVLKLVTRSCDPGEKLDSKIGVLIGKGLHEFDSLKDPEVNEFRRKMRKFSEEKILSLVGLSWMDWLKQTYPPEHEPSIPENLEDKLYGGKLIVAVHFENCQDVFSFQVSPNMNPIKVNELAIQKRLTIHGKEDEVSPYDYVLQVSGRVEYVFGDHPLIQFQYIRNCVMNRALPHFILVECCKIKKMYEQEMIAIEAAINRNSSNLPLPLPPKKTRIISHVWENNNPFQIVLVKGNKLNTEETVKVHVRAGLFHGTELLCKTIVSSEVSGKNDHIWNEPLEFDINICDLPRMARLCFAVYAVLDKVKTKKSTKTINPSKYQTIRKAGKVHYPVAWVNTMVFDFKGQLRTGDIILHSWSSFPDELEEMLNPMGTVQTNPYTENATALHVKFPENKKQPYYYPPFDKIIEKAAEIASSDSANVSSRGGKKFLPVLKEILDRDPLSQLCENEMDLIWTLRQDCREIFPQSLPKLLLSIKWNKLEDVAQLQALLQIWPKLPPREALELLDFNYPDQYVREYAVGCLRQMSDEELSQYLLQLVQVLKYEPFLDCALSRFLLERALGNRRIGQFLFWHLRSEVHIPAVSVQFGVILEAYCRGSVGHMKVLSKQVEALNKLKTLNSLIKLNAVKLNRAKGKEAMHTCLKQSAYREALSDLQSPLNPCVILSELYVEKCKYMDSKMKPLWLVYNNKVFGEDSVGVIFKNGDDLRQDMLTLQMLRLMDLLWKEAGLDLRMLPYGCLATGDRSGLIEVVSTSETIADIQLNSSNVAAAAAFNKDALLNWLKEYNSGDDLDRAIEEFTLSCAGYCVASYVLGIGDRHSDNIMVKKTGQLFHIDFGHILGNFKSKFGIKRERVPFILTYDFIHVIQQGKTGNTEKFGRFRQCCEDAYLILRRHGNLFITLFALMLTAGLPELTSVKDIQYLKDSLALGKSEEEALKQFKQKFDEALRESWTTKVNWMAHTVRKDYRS
PI3-kinase p110-delta/p85-alpha, sequence (P27986 whole entry): as the sequence (P27986 whole entry) above
PI3-kinase p110-delta/p85-alpha, sequence (O00329 whole entry): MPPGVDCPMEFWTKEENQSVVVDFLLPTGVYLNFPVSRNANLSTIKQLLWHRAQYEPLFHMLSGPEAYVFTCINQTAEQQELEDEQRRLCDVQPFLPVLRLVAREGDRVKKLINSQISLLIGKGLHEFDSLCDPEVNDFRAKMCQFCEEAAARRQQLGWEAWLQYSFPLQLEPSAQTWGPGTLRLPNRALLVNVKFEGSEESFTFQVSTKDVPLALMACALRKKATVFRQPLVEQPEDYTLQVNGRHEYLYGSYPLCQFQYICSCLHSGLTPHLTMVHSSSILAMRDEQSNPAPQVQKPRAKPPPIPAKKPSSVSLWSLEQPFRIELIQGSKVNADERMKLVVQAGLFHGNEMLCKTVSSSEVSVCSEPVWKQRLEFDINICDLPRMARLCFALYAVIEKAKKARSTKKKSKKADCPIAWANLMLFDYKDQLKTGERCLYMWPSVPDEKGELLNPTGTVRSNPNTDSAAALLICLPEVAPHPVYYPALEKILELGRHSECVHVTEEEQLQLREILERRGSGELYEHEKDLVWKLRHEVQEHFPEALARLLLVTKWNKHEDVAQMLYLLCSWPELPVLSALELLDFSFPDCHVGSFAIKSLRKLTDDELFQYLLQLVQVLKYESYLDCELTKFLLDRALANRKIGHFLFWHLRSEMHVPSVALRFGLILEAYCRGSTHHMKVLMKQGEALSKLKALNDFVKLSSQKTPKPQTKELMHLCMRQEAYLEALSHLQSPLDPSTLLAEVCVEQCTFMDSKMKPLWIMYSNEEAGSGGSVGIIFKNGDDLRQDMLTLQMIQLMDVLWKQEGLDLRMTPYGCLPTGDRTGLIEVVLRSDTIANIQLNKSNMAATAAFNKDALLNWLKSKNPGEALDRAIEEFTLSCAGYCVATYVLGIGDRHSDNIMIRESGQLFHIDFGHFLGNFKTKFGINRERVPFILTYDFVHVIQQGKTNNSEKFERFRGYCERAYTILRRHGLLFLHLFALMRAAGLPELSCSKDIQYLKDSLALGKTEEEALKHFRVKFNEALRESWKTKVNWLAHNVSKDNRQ
PI3-kinase p110-alpha/p85-alpha (Homo sapiens, UniProt P42336), sequence (P27986 whole entry): as the sequence (P27986 whole entry) above
PI3-kinase p110-alpha/p85-alpha (Homo sapiens, UniProt P42336), sequence (P42336 whole entry): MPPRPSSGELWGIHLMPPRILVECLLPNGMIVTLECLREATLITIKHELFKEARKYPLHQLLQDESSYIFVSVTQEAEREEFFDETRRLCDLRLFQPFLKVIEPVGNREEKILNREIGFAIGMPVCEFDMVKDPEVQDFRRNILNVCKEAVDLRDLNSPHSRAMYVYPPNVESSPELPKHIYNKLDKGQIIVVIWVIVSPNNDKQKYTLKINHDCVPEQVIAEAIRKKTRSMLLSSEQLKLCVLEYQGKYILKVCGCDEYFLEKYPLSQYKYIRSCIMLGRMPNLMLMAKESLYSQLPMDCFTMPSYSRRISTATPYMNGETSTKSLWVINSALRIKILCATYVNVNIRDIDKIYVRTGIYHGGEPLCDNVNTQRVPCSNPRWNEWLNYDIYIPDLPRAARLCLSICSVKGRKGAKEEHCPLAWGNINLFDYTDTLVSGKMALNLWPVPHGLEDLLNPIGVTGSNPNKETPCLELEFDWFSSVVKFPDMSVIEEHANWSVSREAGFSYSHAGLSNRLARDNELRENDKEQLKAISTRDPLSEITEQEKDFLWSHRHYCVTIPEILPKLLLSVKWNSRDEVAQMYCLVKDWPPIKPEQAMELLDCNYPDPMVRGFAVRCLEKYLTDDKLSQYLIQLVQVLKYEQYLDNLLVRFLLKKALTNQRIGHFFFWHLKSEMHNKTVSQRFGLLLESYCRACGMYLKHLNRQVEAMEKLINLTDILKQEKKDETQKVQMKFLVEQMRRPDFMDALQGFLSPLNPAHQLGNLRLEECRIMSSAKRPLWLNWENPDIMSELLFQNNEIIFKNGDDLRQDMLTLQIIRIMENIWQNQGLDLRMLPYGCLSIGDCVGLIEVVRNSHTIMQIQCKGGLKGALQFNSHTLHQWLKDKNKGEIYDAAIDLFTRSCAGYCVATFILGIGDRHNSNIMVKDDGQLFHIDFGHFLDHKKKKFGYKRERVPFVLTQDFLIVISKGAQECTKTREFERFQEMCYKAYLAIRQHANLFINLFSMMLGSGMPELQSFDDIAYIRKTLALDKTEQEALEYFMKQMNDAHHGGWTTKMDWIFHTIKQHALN
PI3-kinase p110-alpha/p85-alpha (Homo sapiens, UniProt P42336, H1047R), sequence (P42336 whole entry H1047R, looked up): as the sequence (P42336 whole entry) above, with H1047R counted along it

AUC(0-inf) [1]: 2640 ng·h/mL
remaining at 0.25 h, 0.5 µM [2]: 97%
remaining at 0.25 h, 0.5 µM [3]: 100%
IC50 [4]: > 30 µM
Vd [5]: 5.98 L/kg
Tmax [6]: 30 min
half-life [7]: 313 min
bioavailability [8]: 84.6%
Ki [9]: 0.16 nM
Ki [10]: 0.94 nM
Ki [11]: 0.06 nM
Selectivity ratio [12]: 6.3
Ki [13]: 0.1 nM
Ki [14]: 0.14 nM
EC50 [15]: 0.46 nM
EC50 [16]: 0.92 nM
EC50 [17]: 0.84 nM
GI50 [18]: 22.8 nM
GI50 [19]: 18.9 nM
SMILES: COc1ncc2cc1NS(=O)(=O)c1cccc(c1)C(=O)NCc1cncc(c1)-c1cnc3ccc-2cn13
